Test results taken from article PMC3156442 (Molecular bioSystems, 2010).

Key:
[1] = system: Jurkat cells; assay: LDH release cytotoxicity; assay type: cell-based, human; conditions: 10 μM, 37 °C; for Cytotoxicity by LDH release (in words): 10 min or 60 min
In short: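 Jurkat cells exposed to 10 μM lipopeptide at 37 °C for 10 or 60 min, then the plate was centrifuged at 250 × g for 4 min. Released LDH in the supernatant was read using tetrazolium substrate (RT, 30 min, dark) at 490 nm. Controls were spontaneous release, lysis-solution maximum, volume correction and medium background. % cytotoxicity = (experimental − spontaneous)/(maximum − spontaneous) × 100. Triplicate.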

[2] = system: Jurkat cells; assay: Cellular uptake of FITC-labelled LPs by flow cytometry; assay type: cell-based, human; conditions: 10 μM, 10 min, 37 °C

CCCCCCCCCCCC(=O)NCCC(=O)N[C@@H](CCCNC(=N)N)C(=O)N[C@@H](CCCNC(=N)N)C(=O)N[C@@H](CCCNC(=N)N)C(=O)N[C@@H](CCCNC(=N)N)C(=O)N[C@@H](CCCNC(=N)N)C(=O)N[C@@H](CCCNC(=N)N)C(=O)N[C@@H](CCCNC(=N)N)C(=O)N[C@@H](CCCCNC(=S)Nc1ccc2c(c1)C(=O)OC21c2ccc(O)cc2Oc2cc(O)ccc21)C(N)=O [C12R7]
Cytotoxicity by LDH release (in words) [1]: didn’t exhibit any significant toxicity

CCCCCCCCCCCCCC(=O)NCCC(=O)N[C@@H](CCCNC(=N)N)C(=O)N[C@@H](CCCNC(=N)N)C(=O)N[C@@H](CCCNC(=N)N)C(=O)N[C@@H](CCCNC(=N)N)C(=O)N[C@@H](CCCNC(=N)N)C(=O)N[C@@H](CCCNC(=N)N)C(=O)N[C@@H](CCCNC(=N)N)C(=O)N[C@@H](CCCCNC(=S)Nc1ccc2c(c1)C(=O)OC21c2ccc(O)cc2Oc2cc(O)ccc21)C(N)=O [C14R7]
Cytotoxicity by LDH release (in words) [1]: didn’t exhibit any significant toxicity

CCCCCCCCCCCCCC(=O)NCCC(=O)N[C@H](CCCNC(=N)N)C(=O)N[C@H](CCCNC(=N)N)C(=O)N[C@H](CCCNC(=N)N)C(=O)N[C@H](CCCNC(=N)N)C(=O)N[C@H](CCCNC(=N)N)C(=O)N[C@H](CCCNC(=N)N)C(=O)N[C@H](CCCNC(=N)N)C(=O)N[C@H](CCCNC(=N)N)C(=O)N[C@H](CCCNC(=N)N)C(=O)N[C@H](CCCNC(=N)N)C(=O)N[C@H](CCCNC(=N)N)C(=O)N[C@@H](CCCCNC(=S)Nc1ccc2c(c1)C(=O)OC21c2ccc(O)cc2Oc2cc(O)ccc21)C(N)=O [C14dR11]
Signal intensity relative to C14R11 (C14R11 set as 1) [2]: 5 fold
Cytotoxicity (LDH release, % of maximum) ([1]; 60 min, triplicate, mean ± SD): 5.97 ± 0.9%

CCCCCCCCCCCCCCCC(=O)NCCC(=O)N[C@@H](CCCNC(=N)N)C(=O)N[C@@H](CCCNC(=N)N)C(=O)N[C@@H](CCCNC(=N)N)C(=O)N[C@@H](CCCNC(=N)N)C(=O)N[C@@H](CCCNC(=N)N)C(=O)N[C@@H](CCCNC(=N)N)C(=O)N[C@@H](CCCNC(=N)N)C(=O)N[C@@H](CCCCNC(=S)Nc1ccc2c(c1)C(=O)OC21c2ccc(O)cc2Oc2cc(O)ccc21)C(N)=O [C16R7]
Cytotoxicity by LDH release (in words) [1]: didn’t exhibit any significant toxicity
